The text below walks through data of ChEMBL document CHEMBL1140324, “Rational design of non-nucleoside, potent, and orally bioavailable adenosine deaminase inhibitors: predicting enzyme conformational change and metabolism” (J Med Chem, 2005).

Data set [1] concerns Mus musculus. In words: Antitumor activity (10 mg/kg, p.o., b.i.d.) on lymphoma U-937 tumor growth inoculated in mice. The format is functional. An outline of the steps:
(§1)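 SCID mice bearing U-937 lymphoma. Inhibitor given orally as HCl salt, either once (u.i.d.) or twice (b.i.d.) daily, in combination with the antitumor nucleoside AraA. Read-out was median survival time in days, compared with an untreated control group and an AraA-alone arm (10 mg/kg).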

Data set [2] concerns Mus musculus. In words: Antitumor activity (10 mg/kg, p.o., b.i.d.) expressed as median survival time is its ability to inhibit lymphoma U-937 tumor growth inoculated in mice. It is filed as functional. In outline:
as §1

Data set [3] in a line: Area under blood-concentration time curve after 10 mg/kg peroral dose in rat. The format is ADME, organism-based. The arrangement: dose 10 mg/kg, route oral. The conditions noted are these: in vivo, po. In outline:
(§2)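 Rats dosed orally at 10 mg/kg (n = 2–3). Cmax and t1/2 are taken from plasma. AUC covers 0–24 h. Bioavailability is the oral exposure parameter for the same dosing.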

The nature of data set [4]: Maximum plasma concentration after peroral administration of 10 mg/kg in rat. The format is ADME, organism-based. The arrangement: dose 10 mg/kg, route oral. Conditions: po. An outline of the steps: as §2
The test system of data set [5] is Mus musculus. In words: Antitumor activity (32 mg/kg, p.o., b.i.d.) expressed as median survival time is its ability to inhibit lymphoma U-937 tumor growth inoculated in mice. It is filed as functional. An outline of the steps: as §1
For another data set, the target named is T1, Adenosine deaminase (Homo sapiens, UniProt P00813).
T1 sequence (P00813 whole entry): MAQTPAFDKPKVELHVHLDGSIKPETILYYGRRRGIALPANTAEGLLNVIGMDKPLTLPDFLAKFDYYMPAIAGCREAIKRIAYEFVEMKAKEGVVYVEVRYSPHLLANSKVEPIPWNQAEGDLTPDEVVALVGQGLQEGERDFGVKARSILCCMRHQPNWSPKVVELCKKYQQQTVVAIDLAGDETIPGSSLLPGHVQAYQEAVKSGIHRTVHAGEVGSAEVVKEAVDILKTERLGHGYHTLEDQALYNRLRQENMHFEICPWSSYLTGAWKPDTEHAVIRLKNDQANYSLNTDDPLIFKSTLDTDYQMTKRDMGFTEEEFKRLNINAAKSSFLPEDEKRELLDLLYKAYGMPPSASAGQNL
In words: Inhibitory concentration against adenosine deaminase.

The nature of data set [6]: In vitro clearance in dog liver microsomes. The format is ADME, Canis lupus familiaris, Microsome. On the technique in general: Liver microsomes are vesicles of endoplasmic reticulum, rich in cytochrome P450 enzymes.
For data set [7], the species on record is Rattus norvegicus. In words: Peroral dose showing antiinflammatory effect in adjuvant arthritis model in rats. The format is functional. The conditions noted are these: po. An outline of the steps: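 Rat adjuvant arthritis model with oral dosing. Anti-inflammatory potency is reported as ED30 in mg/kg po.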
The nature of data set [8]: Plasma half life (10 mg/kg, p.o.) in rat. It is filed as ADME, organism-based. The conditions noted are these: po. An outline of the steps: as §2
Data set [9] can be described thus: In vitro clearance in rat liver microsomes. Conditions: read-out: Clearance. The format is ADME, Microsome.
Data set [10] concerns Mus musculus. In words: Antitumor activity (2.5, i.p.) on lymphoma U-937 tumor growth inoculated in mice. The format is functional. In outline:
(§3)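 SCID mouse U-937 lymphoma model. Pentostatin given intraperitoneally once daily. Efficacy read as median survival time in days, relative to a control group.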

Data set [11] concerns Mus musculus. In words: Antitumor activity (0.25 mg/kg, i.p.) on lymphoma U-937 tumor growth inoculated in mice. The format is functional. An outline of the steps: as §3
In data set [12] the test system is Mus musculus. In words: Antitumor activity (10 mg/kg, p.o., u.i.d.) expressed as median survival time is its ability to inhibit lymphoma U-937 tumor growth inoculated in mice. The format is functional. In outline:
as §1

Data set [13] is described as follows: In vitro clearance in human liver microsomes. The format is ADME, Microsome. Conditions: read-out: Clearance.
Data set [14] is described as follows: Oral bioavailability in dog (dose 10 mg/kg). The format is ADME, organism-based, Canis lupus familiaris. Conditions: in vivo. In outline:
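Dogs dosed orally at 10 mg/kg (n = 2–3). Oral bioavailability was determined.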

In data set [15] the test system is Mus musculus. In words: Antitumor activity (32 mg/kg, p.o., u.i.d.) expressed as median survival time is its ability to inhibit lymphoma U-937 tumor growth inoculated in mice. The format is functional. In outline:
as §1

The nature of data set [16]: (§4) Oral bioavailability in rat (dose 10 mg/kg). The format is ADME, organism-based. The conditions noted are these: in vivo. In outline: as §2
In data set [17] the test system is Rattus norvegicus. The description is as §4. It is filed as functional, organism-based. In outline:
as §2

Several values for one entry are separate records, joined by “and”; a condition that tells them apart may be missing. Equal values may be shown once.

Regarding `Nc1ncnc2c1ncn2[C@@H]1O[C@H](CO)[C@@H](O)[C@@H]1O` [VIDARABINE], the MST in the data set with Mus musculus [1] amounted to 34 days.
As a reminder, the AUC is concentration integrated over time. A lower AUC goes with less exposure. In general, Cmax refers to the highest concentration seen after dosing. By IC50 is commonly meant the concentration that inhibits the measured activity by half. As for `C[C@H](O)[C@@H](CCc1cccc(Cl)c1Cl)n1cnc(C(N)=O)c1`, the MST in the data set on Mus musculus [2] is 34 days; with Mus musculus [5], 42.5 days and 38 days. Further, in [3], the AUC was found to be 2110 ng·h/mL. This compound came in with a peak concentration (Cmax) in data set [4] of 1630 ng/mL. Besides, on Adenosine deaminase, the midpoint of inhibition, the IC50, lay at 15 nM. In data set [6], this compound had a Clearance of 21 mL/min/kg. In the data set listed under Rattus norvegicus [7], the ED30 is 1.6 mg/kg.
What is called half-life is how long it takes for the measured level to halve. For the compound `Cn1cc(CC[C@H](CO)n2cnc(C(N)=O)c2)c2cc(OCCCc3ccc(Cl)cc3)ccc21`, the exposure (AUC) in data set [3] stood at 260 ng·h/mL. The highest level in data set [4] (Cmax) was 210 ng/mL. In data set [8], this compound gave a half-life of 1.09 h. For the same compound, on Adenosine deaminase, the concentration for half-maximal inhibition (IC50) was 6.7 nM. In addition, the CLint scaled in data set [9] came out at 643 mL/min/kg.
`C[C@H](O)[C@@H](CCc1cccc2ccccc12)n1cnc(C(N)=O)c1` registered an exposure (AUC) in data set [3] of 1370 ng·h/mL. In [4], the Cmax came out at 1250 ng/mL. Besides, 16 nM corresponded to half-maximal inhibition at Adenosine deaminase (IC50). Further, the Clearance in data set [6] was found to be 30 mL/min/kg.
Turning to `OC[C@H]1O[C@@H](n2cnc3c2N=CNC[C@H]3O)C[C@@H]1O` [PENTOSTATIN], the MST with Mus musculus [10] amounted to 42.5 days; with Mus musculus [11], 34 days.
With `C[C@H](O)[C@@H](CCc1cccc2oc(-c3ccc(Cl)cc3)nc12)n1cnc(C(N)=O)c1`, the MST was 43 days in the data set on Mus musculus [12] and 45.5 days with Mus musculus [15]. In addition, the AUC in data set [3] was determined as 56200 ng·h/mL. In addition, the values for the CLint scaled in [13] and in data set [9] were 12 mL/min/kg and 50 mL/min/kg, respectively. In [4], the concentration peaked (Cmax) at 14700 ng/mL. Also, the bioavailability came out at 81% in data set [14] and 86% in [16]. Besides, the half-life in data set [8] was 1.87 h. On Adenosine deaminase, this compound came in with an IC50 of 8.7 nM. The same compound displayed a Clearance in data set [6] of 6.2 mL/min/kg. The ED30 in the data set filed under Rattus norvegicus [7] worked out at 0.3 mg/kg.
Consider `NC(N)=Nc1nc(-c2ccc(CNc3nc4ccccc4[nH]3)s2)cs1`, for which the IC50 against Adenosine deaminase was determined as 700 nM.
In data set [3], `C[C@H](O)[C@@H](CCc1cccc2nc(-c3ccc(Cl)cc3)oc12)n1cnc(C(N)=O)c1` registered an AUC of 29600 ng·h/mL. Moreover, the CLint scaled is 34 mL/min/kg in data set [13] and 131 mL/min/kg in data set [9]. In [4], this compound gave a Cmax of 5580 ng/mL. Moreover, the bioavailability was 50% in data set [14] and 52% with Rattus norvegicus [17]. Moreover, in data set [8], the half-life is 3.45 h. Also, in data set [6], the Clearance is 6 mL/min/kg. Besides, in the data set listed under Rattus norvegicus [7], the ED30 came to 0.6 mg/kg.
Take `NC(=O)c1cn(C(CO)CCc2cccc3ccccc23)cn1` (configuration not stated): on Adenosine deaminase, it took 570 nM to reach half-maximal inhibition (IC50).
